24 molecules from ChEMBL document CHEMBL1148798, “High-efficacy 5-HT1A agonists for antidepressant treatment: a renewed opportunity” (J Med Chem, 2007) can be followed below.

Data set [1] concerns the target T1, 5-hydroxytryptamine receptor 1A (Rattus norvegicus, UniProt P19327).
T1 sequence (P19327 whole entry): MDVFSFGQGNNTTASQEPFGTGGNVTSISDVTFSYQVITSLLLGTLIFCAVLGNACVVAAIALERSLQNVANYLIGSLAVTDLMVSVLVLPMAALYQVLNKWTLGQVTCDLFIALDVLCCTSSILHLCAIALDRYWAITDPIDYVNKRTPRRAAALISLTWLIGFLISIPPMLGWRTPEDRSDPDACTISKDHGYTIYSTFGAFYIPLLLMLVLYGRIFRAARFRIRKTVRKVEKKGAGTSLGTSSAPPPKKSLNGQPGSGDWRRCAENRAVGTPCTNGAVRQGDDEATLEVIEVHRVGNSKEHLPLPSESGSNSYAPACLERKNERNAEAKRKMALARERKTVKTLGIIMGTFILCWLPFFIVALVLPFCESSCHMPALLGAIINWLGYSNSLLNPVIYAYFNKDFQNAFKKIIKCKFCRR
The experiment in a line: Binding affinity to 5HT1A receptor in rat cortex membrane. The class given is cell membranes.

Data set [2] deals with T2, 5-hydroxytryptamine receptor 1A (Homo sapiens, UniProt P08908).
T2 sequence (P08908 whole entry): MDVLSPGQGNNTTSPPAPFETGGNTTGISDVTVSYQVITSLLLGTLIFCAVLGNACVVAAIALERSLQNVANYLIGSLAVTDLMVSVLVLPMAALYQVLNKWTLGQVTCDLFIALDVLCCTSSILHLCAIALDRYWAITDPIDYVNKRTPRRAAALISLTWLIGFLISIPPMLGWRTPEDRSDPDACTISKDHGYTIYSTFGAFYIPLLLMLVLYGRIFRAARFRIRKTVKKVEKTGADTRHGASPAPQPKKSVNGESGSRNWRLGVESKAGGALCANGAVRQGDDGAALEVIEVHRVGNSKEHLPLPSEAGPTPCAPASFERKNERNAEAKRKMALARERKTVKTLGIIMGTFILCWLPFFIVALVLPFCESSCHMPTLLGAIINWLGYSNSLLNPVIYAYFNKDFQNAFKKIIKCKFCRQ
Description: Agonist activity at human 5HT1A receptor expressed in C6 cells assessed as stimulation of [35S]GTPgammaS binding. The format is functional, cell-based. A general note: GTPγS is a poorly hydrolysed GTP analogue; its binding reports G protein activation.

In data set [3] the target is T3, 5-hydroxytryptamine receptor 1A (Homo sapiens) (UniProt P08908).
T3 sequence (whole entry): T2 sequence (P08908 whole entry)
The experiment in a line: Agonist activity at human 5HT1A receptor expressed in C6 cells assessed as stimulation of [35S]GTP-gamma-S binding relative to 5-hydroxytryptamine. The class given is functional, cell-based. The method, boiled down:
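Membranes from C6-glial cells expressing h5-HT1A, diluted 20-fold in 20 mM HEPES with 30 µM GDP, 100 mM NaCl, 3 mM MgCl2, 0.2 mM ascorbic acid (16-38 µg protein). Compound preincubated 30 min at 25 °C, then 500 pM [35S]GTPγS added. Six concentrations tested. Nonspecific binding with 10 µM GTPγS.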

Data set [4] has as its system Rattus norvegicus. The experiment in a line: Induction of forepaw treading in orally dosed rat after 60 mins. Particulars: po, 1 h. The class given is functional. Put shortly:
(§1)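 Compounds given po in H2O (10 mL/kg) to rats, five per dose, doses as free base. Forepaw treading sampled in 10 s per rat repeated 10 times over 10 min at 55-65 min. Present if uninterrupted for ≥3 s, responder if score ≥1. Flat body posture scored if present the whole period. […] Ratio is FBP ED50/FPT ED50.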

The test system of data set [5] is Rattus norvegicus. The experiment in a line: Induction of flat body posture in orally dosed rat as after 60 mins. The format is functional. Particulars: po, 1 h. Put shortly:
as §1

The subject of data set [6] is Rattus norvegicus. Description: Antidepressant like activity in orally dosed rat after 60 mins by forced swimming test. The class given is functional. Particulars: po, 1 h. The method, boiled down:
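Porsolt-type test in rats: 15 min swim in a cylinder with 17 cm water at 25 °C, then 5 min retest 24 h later. Immobility scored blind. Vehicle po after session 1. Compound or vehicle po (10 mL/kg) 1 h before retest, n = 5-12 per dose, doses 0.01-40 mg/kg. Responders had immobility <138 s. […] MSD by Kruskal-Wallis then Dunn's test.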

The species entered for data set [7] is Rattus norvegicus. The experiment in a line: Ratio of ED50 for flat body posture induction in rat to ED50 for forepaw treading induction in rat.
Data set [8] can be described thus: Bioavailability in rat. The format is ADME, organism-based. The settings on record: in vivo.
Data set [9] can be described thus: Bioavailability in dog. The settings on record: in vivo. The format is ADME, organism-based, Canis lupus familiaris.
Data set [10] is described as follows: Dissociation constant, pKa of the compound. The format is physicochemical.
Data set [11] is described as follows: Lipophilicity, log D of the compound. The format is physicochemical. Particulars: octanol/water.
Data set [12] in a line: Bioavailability in orally dosed rat. The format is ADME, organism-based. Particulars: in vivo, po.

SMILES strings stand for the structures.

Consider `O=c1[nH]c2ccccc2n1CCN1CCN(c2cccc(C(F)(F)F)c2)CC1` [FLIBANSERIN], for which the affinity in data set [1] corresponds to a Ki of 11.7 nM. In addition, in data set [2], the EC50 (commonly the concentration giving half of the maximal effect) was 631 nM. Moreover, the Emax (commonly the greatest response seen or fitted, relative to the assay's reference) in data set [3] is 72%. For the same molecule, the results for the ED50 in [4], in data set [5] and in [6] were > 40 mg/kg, 20 mg/kg and > 320 mg/kg, respectively.

On to `O=C(c1ccc(F)c(Cl)c1)N1CCC(F)(CNCc2ccc(Cl)cn2)CC1`, for which the affinity in data set [1] corresponds to a Ki of 0.692 nM. Besides, the EC50 in [2] is 69.2 nM. Further, the Emax in [3] was 80.4%. In addition, the values for the ED50 in data set [4] and in data set [5] were 3.8 mg/kg and 4.9 mg/kg, respectively. The Ratio in data set [7] stood at 1.3.

`O=C(c1ccc(F)c(Cl)c1)N1CCC(F)(CNCc2ncc(C(F)F)cn2)CC1`: the Ki (usually the equilibrium dissociation constant of an inhibitor or competing ligand from its target) in data set [1] was 25.1 nM. Also, the half-maximal effective concentration (EC50) in [2] is 3630 nM. Besides, the Emax in data set [3] came out at 82.5%.

Turning to `Cc1ccc(CNCC2(F)CCN(C(=O)c3ccc(F)c(Cl)c3)CC2)nc1` [BEFIRADOL], the ED50 (as a rule, the dose that gives a 50% effect, or the effect in half of the subjects) stood at 0.38 mg/kg in data set [4], 1.4 mg/kg in data set [5] and 0.06 mg/kg in [6]. Further, the bioavailability in data set [8] and in [9] was > 70% each time. Also, the pKa (in general, the negative logarithm of the acid dissociation constant) in data set [10] worked out at 6.4. For the same molecule, the logD (usually lipophilicity at a set pH, counting ionised and neutral species) in data set [11] was 2.6.

Take `O=C(c1ccc(F)c(Cl)c1)N1CCC(F)(CNCc2ccc(CF)cn2)CC1`: the Ki in data set [1] is 1.2 nM. Further, the EC50 in data set [2] was 229 nM. For the same molecule, the Emax in data set [3] came to 61%. Also, the ED50 is 6.1 mg/kg in [4], 16 mg/kg in data set [5] and 0.17 mg/kg in data set [6]. Further, in data set [7], the Ratio stood at 2.6.

In [1], `CNc1nc(CNCC2(F)CCN(C(=O)c3ccc(F)c(Cl)c3)CC2)ncc1Cl` had a Ki of 0.741 nM. Further, the EC50 in data set [2] was 42.7 nM. Besides, the Emax in data set [3] came out at 71.8%. The molecule further came in with an ED50 in data set [6] of 0.32 mg/kg.

Regarding `O=C(c1ccc(F)c(Cl)c1)N1CCC(F)(CNCc2ncc(CO)cn2)CC1`, the Ki in data set [1] is 117 nM.

`O=C(c1ccc(F)c(Cl)c1)N1CCC(F)(CNCc2nccc(-c3ccco3)n2)CC1` gave a Ki in data set [1] of 0.427 nM. Also, the EC50 in [2] is 10 nM. Moreover, the Emax in [3] came out at 79%. Besides, the ED50 in [6] was > 2.5 mg/kg.

For `CN(C)c1ccnc(CNCC2(F)CCN(C(=O)c3ccc(F)c(Cl)c3)CC2)n1`, the Ki in data set [1] is 2.29 nM. Moreover, in [2], the EC50 is 89.1 nM. Moreover, in [3], the maximal effect (Emax) came out at 63.4%.

With `COC(=O)c1cnc(CNCC2(F)CCN(C(=O)c3ccc(F)c(Cl)c3)CC2)nc1`, the inhibition constant (Ki) in [1] was 219 nM.

`Cc1ccc(CNCC2(F)CCN(C(=O)c3ccc(F)c(Cl)c3)CC2)nn1` showed a Ki in [1] of 5.62 nM. For the same molecule, in [2], the EC50 is 7940 nM. The Emax in data set [3] was 89.7%.

On to `O=C(c1ccc(F)c(Cl)c1)N1CCC(F)(CNCc2ncc(Cl)cn2)CC1`, for which the Ki in data set [1] was 3.39 nM. Further, the EC50 in [2] was 155 nM. The Emax in [3] was found to be 76%. Moreover, the median effective dose (ED50) in [6] amounted to 0.03 mg/kg.

Consider `COc1ccnc(CNCC2(F)CCN(C(=O)c3ccc(F)c(Cl)c3)CC2)n1`, for which, in data set [1], affinity was put at a Ki of 6.46 nM. Further, in data set [2], the EC50 is 447 nM. Also, the Emax in data set [3] is 75.5%.

As to `CC(=O)Nc1cccc(N2CCN(CCCCNS(=O)(=O)CC3CCCCC3)CC2)c1` [NALUZOTAN], the Ki in data set [1] is 30.2 nM. Also, in data set [2], the concentration giving a half-maximal response (EC50) was 93.3 nM. Further, in data set [3], the Emax was 6.6%. The ED50 in [4], in data set [5] and in data set [6] was > 40 mg/kg in each case.

In the case of `CCCN(CCC)C1CCc2cccc(O)c2C1` (stereo unspecified) [8-OH-DPAT], the Emax in data set [3] worked out at 35.9%. In addition, the ED50 in [4] is 40 mg/kg; in [5] it was > 40 mg/kg; in data set [6], 0.75 mg/kg.

In data set [1], `Cc1cnc(CNCC2(F)CCN(C(=O)c3ccc(F)c(Cl)c3)CC2)cn1` had a Ki of 66.1 nM.

On to `O=C(O)c1ccc(CNCC2(F)CCN(C(=O)c3ccc(F)c(Cl)c3)CC2)nc1`, for which, in data set [1], the Ki was > 10000 nM.

`O=C(c1ccc(F)c(Cl)c1)N1CCC(F)(CNCc2ncccn2)CC1`: the Ki in data set [1] was 95.5 nM.

In the case of `CCc1cnc(CNCC2(F)CCN(C(=O)c3ccc(F)c(Cl)c3)CC2)nc1`, the Ki in data set [1] is 56.2 nM.

Molecule `Cc1cnc(CNCC2(F)CCN(C(=O)c3ccc(F)c(Cl)c3)CC2)nc1` showed an inhibition constant Ki in data set [1] of 2.24 nM. Also, the EC50 in data set [2] is 389 nM. The Emax in [3] came to 70.3%. In addition, the ED50 in [4] amounted to 1.5 mg/kg; in data set [5] it was 8.3 mg/kg; in [6] it was 0.05 mg/kg. In data set [10], this molecule returned a pKa of 6.7. Besides, in [11], the logD came to 1.5. Further, the bioavailability (usually dose-corrected exposure relative to a reference, in per cent) in data set [12] was > 80%. Also, in [7], the Ratio was determined as 5.5.

In [1], `O=C(c1ccc(F)c(Cl)c1)N1CCC(F)(CNCc2ccc(CO)cn2)CC1` showed a Ki of 7.41 nM. In data set [2], the EC50 was 2040 nM. For the same molecule, the Emax in data set [3] came to 80%.

Consider `CNc1nc(CNCC2(F)CCN(C(=O)c3ccc(F)c(Cl)c3)CC2)ncc1C`, for which, in data set [1], the Ki is 1.74 nM. In [2], the EC50 is 85.1 nM. In addition, in data set [3], the Emax came to 64.1%.

In [1], `CNc1ccnc(CNCC2(F)CCN(C(=O)c3ccc(F)c(Cl)c3)CC2)n1` showed a Ki of 4.79 nM. In addition, the EC50 in data set [2] was 309 nM. Also, in data set [3], the maximal response (Emax) came to 58.8%.

`O=C(c1ccc(F)c(Cl)c1)N1CCC(F)(CNCc2ccc(C(F)F)cn2)CC1` showed a Ki in data set [1] of 3.8 nM. Besides, the EC50 in data set [2] is 240 nM. Further, the maximal response (Emax) in [3] worked out at 96.4%. The values for the median effective dose (ED50) in [4] and in data set [5] were 2.5 mg/kg and 4.2 mg/kg, respectively. Besides, the Ratio in data set [7] came out at 1.7.
